Compound activity: PubChem BioAssay, several laboratories
Compounds with a hit are over-represented: about 4.4% of the library has one in this group of screens.
MsrA inh: inhibits bovine methionine sulfoxide reductase A. purified bovine MsrA, absorbance read-out. inhibition, % at 15.5 µM. 360,000 tested, 0.75% active;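 further: 0% = vehicle wells with enzyme and 100% = reference inhibitor wells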
AHR activator: activates the human aryl hydrocarbon receptor; AHR-responsive luciferase reporter cells, luminescence; activation, % at 5 µM; P35869; 320,000 tested, 2.5% active; in the data active means activation above about 47%;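 further: 0% = vehicle wells and 100% = reference agonist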
m5-HT2A agonist: activates the mouse 5-HT2A serotonin receptor. P35363. CHO-K1 mHTR2A beta-arrestin complementation, luminescence; percent of 30 µM serotonin response. activation, % at 7.6 µM. 360,000 tested, 0.66% active;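 active means activation above a run cutoff, the mean activation of all tested compounds plus 3 SD, cut at about 14% in these data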;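 further: 0% = plate median of compound wells and 100% = 30 µM serotonin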
Target sequence (P35363 whole entry, looked up): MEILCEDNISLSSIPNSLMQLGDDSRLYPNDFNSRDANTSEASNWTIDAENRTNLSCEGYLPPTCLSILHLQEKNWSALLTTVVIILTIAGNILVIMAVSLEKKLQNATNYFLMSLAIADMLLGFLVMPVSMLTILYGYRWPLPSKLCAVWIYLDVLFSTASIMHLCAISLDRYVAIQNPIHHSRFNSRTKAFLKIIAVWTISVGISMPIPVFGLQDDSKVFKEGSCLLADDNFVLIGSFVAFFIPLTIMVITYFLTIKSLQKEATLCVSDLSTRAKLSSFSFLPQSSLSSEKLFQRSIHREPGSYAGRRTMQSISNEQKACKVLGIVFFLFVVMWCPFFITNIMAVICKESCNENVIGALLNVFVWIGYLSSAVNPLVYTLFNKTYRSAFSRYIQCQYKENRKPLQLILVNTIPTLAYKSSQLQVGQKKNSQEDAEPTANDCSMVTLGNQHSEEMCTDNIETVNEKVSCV
TbMetRS inhib: blocks T. brucei methionyl-tRNA synthetase activity | purified T. brucei MetRS, ATP depletion, Kinase-Glo luminescence | inhibition, % at 11.9 µM | 360,000 tested, 0.4% active;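 active means inhibition above a per-plate cutoff of the control wells' mean inhibition plus 3 SD, cut at about 5.5% in these data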;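 further: 0% = DMSO wells median and 100% = median of wells with control inhibitor compound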
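Material – parasite MetRS enzyme · Medium – HEPES-MgCl2-KCl buffer plus DTT, spermine, BSA, pyrophosphatase · Reagent – ATP, methionine and E. coli bulk tRNA substrates · Times – 15 min enzyme-compound preincubation, 2 h reaction, 10 min detection, 25 °C · Measured by – luminescence of leftover ATP · Evaluation – percent inhibition relative to median high and low control wells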
bovine MsrA act: activates bovine MsrA enzyme | purified bovine MsrA, absorbance read-out | activation, % at 10.6 µM | 360,000 tested, 0.3% active | AID 602163; in the data active means activation above about 7.5%;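 further: 0% = vehicle and 100% = reference activator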
AI-2 QS mod: modulates the Vibrio harveyi AI-2 quorum sensing system; 300,000 tested, 0.4% active; Vibrio harveyi JMH597 AI-2 luminescence/OD600 ratio, 9 h; hits give low values; strain lacks LuxN and CqsS sensors; 0 = neutral-control median; activity change, % at 7.5 µM; AID 2094; in the data active means activity change below about -75%, passing the limit was not always enough;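 further: luminescence divided by OD600 gain over 9 h not by final OD600 alone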
MsrA inh confirm: bovine MsrA inhibition, confirmed; shares compounds with MsrA inh; purified bovine MsrA, absorbance read-out; inhibition, % at 15.5 µM; 2,300 tested, 41% active; AID 651822;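 further: coupled to thioredoxin reductase with NADPH and selenocystamine and DMSO as substrate; 0% = vehicle only and 100% = full effect of reference inhibitor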
An asterisk follows results filed as active. Unless noted, no stated cut-off is given here; in the data, active means inhibition above about 4.5%; inactive means the rest.

For CCCCCC(=O)NC1CCCCN(C)C1=O (centres undefined) the results were MsrA inh 0.
`O=C(Nc1nc(-c2cc(F)ccc2F)cs1)c1cccc(N2C(=O)CCC2=O)c1` gave MsrA inh 1, AHR activator 2, m5-HT2A agonist -5, TbMetRS inhib 0, bovine MsrA act -4 and AI-2 QS mod 6.
`CCCCNC(=S)N(C)/N=C/c1ccc(OCC(=O)Nc2ccc(OC)cc2)c(OC)c1` gave MsrA inh 6.5*, AHR activator 0, m5-HT2A agonist 1, TbMetRS inhib -2, bovine MsrA act -11, AI-2 QS mod 12 and MsrA inh confirm 3.
COc1ccc(/C=N/NC(=O)c2ccc3nc[nH]c3c2)c(OC)c1OC was read as MsrA inh 5.1*, AHR activator 2, m5-HT2A agonist 6, TbMetRS inhib -1, bovine MsrA act -14, AI-2 QS mod 3 and MsrA inh confirm 2.
For C=CCN(Cc1ccc(Cl)s1)C(=O)c1ccc(F)c(S(=O)(=O)N2CCOCC2)c1 the results were MsrA inh -1, AHR activator 0, m5-HT2A agonist -2, TbMetRS inhib 0 and bovine MsrA act -2.
For CCOC(=O)CC1COCCN1C(=O)c1cc(COc2ccc(F)cc2Cl)on1 (centres undefined) the results were MsrA inh 1, AHR activator 3, m5-HT2A agonist -2, TbMetRS inhib 0, bovine MsrA act -2 and AI-2 QS mod 36.
`COc1ccc(C2=NS(=O)(=O)N(C)C(C(=O)NC3CCCC3)=C2)cc1` gave MsrA inh 6.1*, AHR activator 0, m5-HT2A agonist 3, TbMetRS inhib 0, bovine MsrA act -2, AI-2 QS mod 32 and MsrA inh confirm 2.
O=C(O)CCNC(=O)/C(=C\C=C\c1ccccc1)NC(=O)c1ccccc1 was read as MsrA inh 6.8*, AHR activator 1, m5-HT2A agonist -1, TbMetRS inhib 0, bovine MsrA act -6, AI-2 QS mod 11 and MsrA inh confirm 4.
Screening COc1cc(/C=N/NC(=O)/C(=C\c2ccc([N+](=O)[O-])cc2)NC(=O)c2ccccc2)cc(OC)c1O returned MsrA inh 4, AHR activator 14, m5-HT2A agonist -1, TbMetRS inhib -1, bovine MsrA act -7 and AI-2 QS mod 27.
Screening CN(C)c1ccc(C(=O)N/N=C/c2ccccn2)cc1 returned MsrA inh 7.4*, AHR activator 21, m5-HT2A agonist -1, TbMetRS inhib 0, bovine MsrA act -3, AI-2 QS mod 23 and MsrA inh confirm 4.
`COc1ccc(-c2cc(C(=O)OCC(=O)N3CCOCC3)c3ccccc3n2)cc1` gave MsrA inh 4.7*, AHR activator 1, m5-HT2A agonist 2, TbMetRS inhib 0, bovine MsrA act -6 and MsrA inh confirm 1.
Screening CCOc1ccc(NC(=S)N(CCc2c(C)[nH]c3ccc(C)cc23)Cc2cccnc2)cc1 returned MsrA inh 0, AHR activator 36, m5-HT2A agonist -3, TbMetRS inhib -1, bovine MsrA act -3 and AI-2 QS mod 11.
For C[C@H](O)[C@@H]1C(=O)N2CCc3c([nH]c4ccccc34)[C@@H]2C[C@@H]1N(C)C(=O)Nc1ccccc1 the results were MsrA inh 0, m5-HT2A agonist -5, TbMetRS inhib 2 and bovine MsrA act -2.
`Cc1ccc2nc(-c3ccc(NC(=O)CN4C(=O)NC(C)(c5ccc(OC(F)F)cc5)C4=O)cc3)sc2c1` (centres undefined) gave MsrA inh 4.7*, AHR activator -2, m5-HT2A agonist 5, TbMetRS inhib 0, bovine MsrA act -6, AI-2 QS mod 26 and MsrA inh confirm 3.
`Cn1c(O)c(N=NC(=O)CNC(=O)c2cccnc2)c2ccccc21` gave MsrA inh 4.7*, AHR activator 10, m5-HT2A agonist -2, TbMetRS inhib 0, bovine MsrA act -2, AI-2 QS mod 8 and MsrA inh confirm 2.
COc1ccc(NC(=O)C2=CC(c3ccc(OC)cc3)=NS(=O)(=O)N2C)cc1 was read as MsrA inh 5.4*, AHR activator 0, m5-HT2A agonist -7, TbMetRS inhib 1, bovine MsrA act -2, AI-2 QS mod 37 and MsrA inh confirm 2.
